From ChEMBL document CHEMBL1121579, “Synthesis and adrenergic blocking effects of 2-(alkylamino)-3,4-dihydroquinazolines” (1980)

Columns and labels:
Rattus norvegicus [1] = assay: Decrease in mean arterial blood pressure in response to intravenous administration at 2 uM/kg of the compound; format: functional, Artery
In short: (§1)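 Male Sprague-Dawley rats, 300–350 g, anesthetized with pentobarbital sodium 40 mg/kg ip, trachea cannulated for ventilation. Drugs dissolved in 0.9% saline and injected into a cannulated external jugular vein. Poorly soluble material was given in polyethylene glycol/ethanol/water 20:10:70. n = 3 per determination.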

Rattus norvegicus [2] = assay: Decrease in mean arterial blood pressure in response to intravenous administration at 8 uM/kg of the compound; format: functional, Artery; in short: as §1
Rattus norvegicus [3] = assay: Decrease in mean arterial blood pressure in response to intravenous administration at 16 uM/kg of the compound.; format: functional, Artery; in short: as §1
Rattus norvegicus [4] = assay: Decrease in mean arterial blood pressure in response to intravenous administration at 4 uM/kg of the compound; format: functional, Artery; in short: as §1
Rattus norvegicus [5] = assay: Decrease in mean arterial blood pressure in response to intravenous administration at 32 uM/kg of the compound.; format: functional, Artery; in short: as §1
Rattus norvegicus [6] = assay: Antagonist effect to pressor response of 0.3 ug/kg of norepinephrine intravenously in rats at the dose 32 uM/kg; format: functional; in short: as §1
Rattus norvegicus [7] = assay: Decrease in mean arterial blood pressure in response to intravenous administration at 32 uM/kg of the compound; format: functional, Artery; in short: as §1
Rattus norvegicus [8] = assay: Decrease in mean arterial blood pressure in response to intravenous administration at 64 uM/kg of the compound; format: functional, Artery; in short: as §1
Rattus norvegicus [9] = assay: decrease in mean arterial blood pressure in response to intravenous administration at 16 uM/kg of the compound; format: functional; in short: as §1
Rattus norvegicus [10] = assay: Decrease in mean arterial blood pressure in response to intravenous administration at 64 uM/kg of the compound.; format: functional, Artery; in short: as §1
Rattus norvegicus [11] = assay: Antagonist effect to pressor response of 0.3 ug/kg of norepinephrine intravenously in rats at the dose 32 uM/kg.; format: functional; in short: as §1
Rattus norvegicus [12] = assay: Decrease in mean arterial blood pressure in response to intravenous administration at 16 uM/kg of the compound; format: functional, Artery; in short: as §1

SMILES	Decrease in blood pressure (Rattus norvegicus [1]) [%]	Decrease in blood pressure (Rattus norvegicus [2]) [%]	Decrease in blood pressure (Rattus norvegicus [3]) [%]	Decrease in blood pressure (Rattus norvegicus [4]) [%]	Decrease in blood pressure (Rattus norvegicus [5]) [%]	Block (Rattus norvegicus [6]) [%]	Decrease in blood pressure (Rattus norvegicus [7]) [%]	Decrease in blood pressure (Rattus norvegicus [8]) [%]	Decrease in blood pressure (Rattus norvegicus [9]) [%]	Decrease in blood pressure (Rattus norvegicus [10]) [%]	Block (Rattus norvegicus [11]) [%]	Decrease in blood pressure (Rattus norvegicus [12]) [%]
CCCN(CCC)C1=NCc2ccccc2N1	3.2	11.5	30.9	7.6	40							
Cc1ccc(N(CC2=NCCN2)c2cccc(O)c2)cc1 [PHENTOLAMINE]						66.2						
NC1=Nc2ccccc2CN1	6.76	13.3		12		49.3	17.7	23.3	15			
CNC1=Nc2ccccc2CN1	4.67	12.7	19.7	7.7	25					33.3	37.8	
CN(C)C1=Nc2ccccc2CN1	0	5.67		0		10	12.3			24.7		7.3
